Bioassay records from PubChem.
KDM4C inh – blocks human GASC-1 (KDM4C) demethylase activity; inhibition, % at 12.5 µM; GST-KDM4C 2-372, H3K9me3 peptide, LANCE TR-FRET; hit rate 0.15% among 96,000; Q9H3R0;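 active means mean replicate inhibition above about 25%, with at least 55% of replicates also reaching it, limit read from the data, passing the limit was not always enough; inconclusive means only one of those two conditions met; inactive means neither condition met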
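Test system: N-terminal GST-fused human GASC-1 (KDM4C) fragment, residues 2-372; quantity: GASC-1 enzyme at 10 nM final in reaction; dosing: single dose; schedule: 30 min demethylation and 1 h detection at room temperature; signal: LANCE TR-FRET, excitation 340 nm, emissions 618 and 671 nm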
T cruzi growth-1 – inhibitors of T. cruzi proliferation | T. cruzi beta-gal in NIH3T3, GalScreen luminescence, 90 h | inhibition, % at 8.34 µM | hit rate 5.9% among 77,000;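 active means mean inhibition above about 93%, with at least 55% of replicates each passing it, limit read from the data, passing the limit was not always enough; inconclusive means only one of those two conditions holds; inactive means neither condition holds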
IDH1 R132H inh – IDH1 R132H (human) inhibition; AID 624101; IDH1 R132H reductase, diaphorase/resazurin fluorescence, 60 min; O75874; inhibition, % at 10 µM; hit rate 0.18% among 70,000; in the data active means inhibition above about 34%; inconclusive means no clear call, values can overlap the other calls; inactive means below about 11%;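 further: 0% = DMSO and 100% = no enzyme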
Target sequence (O75874 whole entry R132H): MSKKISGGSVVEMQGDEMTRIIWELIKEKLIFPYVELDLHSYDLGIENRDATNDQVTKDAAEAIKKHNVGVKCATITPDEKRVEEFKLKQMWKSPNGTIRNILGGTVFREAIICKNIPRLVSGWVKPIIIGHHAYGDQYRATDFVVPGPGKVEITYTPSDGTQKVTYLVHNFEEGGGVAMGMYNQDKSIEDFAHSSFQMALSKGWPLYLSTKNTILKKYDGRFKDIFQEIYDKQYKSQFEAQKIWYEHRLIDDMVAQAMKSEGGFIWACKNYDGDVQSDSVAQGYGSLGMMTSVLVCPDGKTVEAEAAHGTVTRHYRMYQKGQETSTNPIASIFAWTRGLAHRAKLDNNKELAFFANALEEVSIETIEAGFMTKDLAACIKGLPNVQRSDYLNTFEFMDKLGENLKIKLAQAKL
T cruzi growth-2 – inhibitors of T. cruzi proliferation. inhibition, % at 8.35 µM. shares compounds with T cruzi growth-1. T. cruzi beta-gal in NIH3T3, GalScreen luminescence, 90 h. hit rate 72% among 5,600. AID 651739;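 active means mean replicate inhibition above about 95% and at least 55% of replicates individually reaching it, limit read from the data; inconclusive means only one of the two criteria is met; inactive means neither criterion is met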
T cruzi growth-3 – Trypanosoma cruzi proliferation inhibition. AID 651740. hit rate 21% among 5,600. inhibition, % at 2.09 µM. T. cruzi beta-gal in NIH3T3, GalScreen luminescence, 90 h. shares compounds with T cruzi growth-1;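 active means mean inhibition above about 95%, with at least 55% of replicates also reaching it, limit read from the data; inconclusive means meets just one of the two conditions; inactive means meets neither condition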;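 further: plate controls were neutral control median for no effect and positive control median for full effect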
NIH3T3 tox – NIH/3T3 (mouse) viability loss. shares compounds with T cruzi growth-1. cytotoxicity (signal decrease), % at 8.35 µM. hit rate 14% among 5,600. NIH/3T3 viability, CellTiter-Glo ATP luminescence, 90 h;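 active means mean signal decrease across replicates above about 35% based on untreated-well scatter, with enough replicates individually passing, limit read from the data; inconclusive means no rule stated though some were filed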;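 further: 0% = median of neutral control wells and 100% = median of positive control wells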
NIH3T3 tox 2 – NIH/3T3 (mouse) viability loss | inhibition, % at 24.9 µM | hit rate 56% among 5,600 | AID 651744 | NIH/3T3 viability, CellTiter-Glo ATP luminescence, 90 h | shares compounds with T cruzi growth-1;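 active means mean loss of cell viability signal at or above a set limit, and enough replicates individually reaching it; inconclusive means meets only the mean limit or only the replicate share; inactive means meets neither condition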;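 further: 0% = median of neutral control wells and 100% = median of positive control wells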
Active calls of the source: *; ? = inconclusive; . = no result given. The entries come from a sample that favours hits as a whole.

SMILES | KDM4C inh | T cruzi growth-1 | IDH1 R132H inh | T cruzi growth-2 | T cruzi growth-3 | NIH3T3 tox | NIH3T3 tox 2
CCC(=O)Nc1ccc2c(c1)OC[C@H](C)N(CC1CCOCC1)C[C@@H](C)[C@H](OC)CN(C)C2=O | -1 | -42 | 0 | . | . | . | .
Cc1ccc(S(=O)(=O)N(C)C[C@H]2OCCCC[C@@H](C)Oc3ccc(NC(=O)Cc4ccccc4)cc3C(=O)N([C@@H](C)CO)C[C@@H]2C)cc1 | -1 | 112* | 1 | 106* | 88 | 26 | 49*
C/C=C/c1ccc([C@@H]2[C@@H](CO)N3CCCCN(C(=O)Nc4ccc(F)cc4)C[C@@H]23)cc1 | 0 | 97* | . | 108* | 39 | 17 | 74*
COCCCN=C1NS(=O)(=O)c2ccccc21 | . | . | 1 | . | . | . | .
C[C@@H](NC(=O)[C@@H]1[C@@H](CO)[C@@H]2Cn3c(ccc(-c4ccncc4)c3=O)[C@H]1N2C)c1ccccc1 | -2 | 4 | . | . | . | . | .
CC1(C)O[C@H]2CC(=O)OC[C@@]23[C@H]1CC(=O)[C@@]1(C)C2=CC(=O)O[C@@H](c4ccoc4)[C@]2(C)CC[C@@H]13 | . | . | 0 | . | . | . | .
C[C@@H]1CN([C@H](C)CO)C(=O)Cc2cc(NC(=O)Nc3ccccc3)ccc2O[C@H]1CN(C)Cc1ccncc1 | -1 | 98* | 10 | -14 | 8 | 4 | -8
N#Cc1cccc(-c2ccc([C@H]3[C@H]4CN(C(=O)Nc5cccc(F)c5)CCCCN4[C@H]3CO)cc2)c1 | -4 | 122* | . | 110* | 60 | -6 | -8
CN1C(=O)c2cc(NC(=O)Cc3cccs3)ccc2OC[C@H]2O[C@@H](CC(=O)N[C@H]3CCN(Cc4ccccc4)C3)CC[C@H]21 | 7 | 75 | . | . | . | . | .
C[C@H](CO)N1C[C@H](C)[C@H](CN(C)Cc2cccc(F)c2)Oc2ncc(C#CCc3ccccc3)cc2C1=O | 13 | -74 | 2 | . | . | . | .
O=C(C[C@H]1C[C@H]2c3cc(NS(=O)(=O)c4ccc(F)cc4)ccc3O[C@H]2[C@H](CO)O1)N1CCc2ccccc2C1 | 2 | 110* | 0 | 85 | 26 | -7 | 7
COc1ccc(C(=O)Nc2ccc3c(c2)OC[C@H](C)N(C)C[C@H](C)[C@@H](OC)CN(C)C3=O)cc1 | 1 | . | . | . | . | . | .
C/C=C/c1ccc([C@@H]2[C@H]3CN(C(=O)Nc4ccc(F)cc4)CCCCN3[C@H]2CO)cc1 | -1 | ? | . | 112* | 74 | 33 | 106*
Cc1cccc(S(=O)(=O)N2CCCCN3[C@@H](CO)[C@H](c4ccc(-c5ccccc5)cc4)[C@@H]3C2)c1 | . | 94 | . | . | . | . | .
Cc1ccc(S(=O)(=O)Nc2ccc3c(c2)C(=O)N([C@H](C)CO)C[C@@H](C)[C@H](CN(C)S(=O)(=O)c2ccc(Cl)cc2)OCCCC[C@H](C)O3)cc1 | -2 | . | -1 | . | . | . | .
C[C@@H]1CCCCO[C@@H](CN(C)CC2CCCCC2)[C@H](C)CN([C@H](C)CO)C(=O)c2cc(NS(=O)(=O)c3ccc(Cl)cc3)ccc2O1 | -1 | 93 | 2 | . | . | . | .
O=C(CCCCCCC(=O)N/N=C/c1ccccn1)NO | . | . | 0 | . | . | . | .
C[C@H](CO)N1C[C@H](C)[C@@H](CN(C)C(=O)Nc2ccc(F)cc2)Oc2cc(-c3ccncc3)ccc2S1(=O)=O | 0 | 93 | -1 | . | . | . | .
CCc1cnc(N2[C@H](C#N)[C@@H](c3ccc(-c4cccc(F)c4)cc3)[C@H]2CO)s1 | 1 | 109* | . | 110* | 81 | 27 | 37
O=C(C1CC1)N1CCCCN2[C@@H](CO)[C@@H](c3ccc(C#CC4CC4)cc3)[C@@H]2C1 | . | 50 | . | . | . | . | .
CCn1c(SCC(=O)Nc2ccc([N+](=O)[O-])cc2C)nnc1-c1ccc(Cl)cc1 | . | . | -1 | . | . | . | .
Cc1ccccc1S(=O)(=O)N1CC[C@@H]2[C@H]1c1cc(-c3ccc(C#N)cc3)ccc1N[C@@H]2CO | 2 | 101* | . | 104* | 45 | 16 | 42*
CCN1[C@@H]2c3ccc(-c4ccc(F)cc4)c(=O)n3C[C@@H]2[C@@H](CO)[C@@H]1C(=O)Nc1ccccc1 | 8 | . | . | . | . | . | .
CN1C(=O)c2cc(NC(=O)c3cnccn3)ccc2OC[C@@H]2O[C@H](CC(=O)N[C@@H]3CCN(Cc4ccccc4)C3)CC[C@H]21 | 2 | 85 | . | . | . | . | .
Cc1sc(NC(=O)c2cc(-c3cccnc3)nc3ccc(Cl)cc23)c(C(N)=O)c1-c1ccccc1 | . | . | 0 | . | . | . | .
SMILES | KDM4C inh | T cruzi growth-1 | IDH1 R132H inh | T cruzi growth-2 | T cruzi growth-3 | NIH3T3 tox | NIH3T3 tox 2
NC(=O)C1(N2CCCCC2)CCN(CC(=O)Nc2ccc(Br)cc2)CC1 | . | . | 0 | . | . | . | .
Cc1ccccc1S(=O)(=O)N1CC[C@@H]2[C@H]1c1cc(-c3cccc(F)c3)ccc1N(C)[C@H]2CO | -1 | 46 | . | . | . | . | .
COc1ccc(S(=O)(=O)NCCc2ccc(OC)c(OC)c2)cc1Cl | . | . | 0 | . | . | . | .
Cc1ccc(-c2cnc3c(c2)C(=O)N([C@H](C)CO)C[C@@H](C)[C@H](CN(C)Cc2ccccc2F)O3)cc1 | -2 | 86 | 0 | . | . | . | .
O=C(NCCCN1CCOCC1)c1cnn2c(C(F)F)cc(-c3ccccc3)nc12 | . | . | 0 | . | . | . | .
C[C@H](CO)N1C[C@H](C)[C@@H](CN(C)Cc2ccccc2)Oc2cc(C#CC(C)(C)O)ccc2S1(=O)=O | . | 89 | . | . | . | . | .
O=C(CSc1nc(-c2ccccc2)cc(C(F)(F)F)n1)Nc1ccccc1Cl | . | . | 0 | . | . | . | .
C[C@@H]1CN([C@@H](C)CO)C(=O)Cc2cc(NC(=O)C3CCCCC3)ccc2O[C@@H]1CN(C)CC1CC1 | 0 | 97* | 0 | 21 | 10 | 3 | 7
COc1ccc(NC(=O)Nc2ccc3c(c2)C(=O)N([C@H](C)CO)C[C@H](C)[C@H](CN(C)Cc2ccc(Cl)c(Cl)c2)OCCCC[C@H](C)O3)cc1 | 0 | 126* | 1 | 95* | 114* | 5 | 16
COc1cc(C(=O)N(Cc2ccco2)c2ccc(O)cc2)cc(OC)c1OC | . | . | 2 | . | . | . | .
C[C@@H]1CN([C@@H](C)CO)C(=O)c2cc(C#Cc3ccncc3)cnc2O[C@@H]1CN(C)S(=O)(=O)c1ccccc1F | 2 | -130 | 11 | . | . | . | .
COc1ccc(S(=O)(=O)N(C)C[C@H]2OCCCC[C@@H](C)Oc3ccc(NS(=O)(=O)c4ccccc4)cc3C(=O)N([C@@H](C)CO)C[C@H]2C)cc1 | -2 | 107* | 1 | ? | 43 | -6 | 3
Cc1ccc(S(=O)(=O)Nc2ccc3c(c2)C(=O)N([C@@H](C)CO)C[C@H](C)[C@@H](CN(C)Cc2ccc(Cl)c(Cl)c2)O3)cc1 | 5 | 92 | 0 | . | . | . | .
O=C(Cn1cnc2sc(-c3ccccc3)cc2c1=O)Nc1cccc(C(F)(F)F)c1 | . | . | 0 | . | . | . | .
Cc1ccc(OCC(=O)Nc2cccc(NC(=O)c3ccccc3)c2)cc1C | . | . | 1 | . | . | . | .
